In assay [1] the target is Serine/threonine-protein kinase pim-2 (Homo sapiens) (UniProt Q9P1W9). As to the kind of experiment: Inhibition of Pim-2 assessed as residual enzyme activity at 10 uM relative to untreated control.
Assay [2] addresses Serine/threonine-protein kinase pim-1 (Homo sapiens) (UniProt P11309). As to the kind of experiment: Inhibition of Pim-1 assessed as residual enzyme activity at 1 uM relative to untreated control.
The target in assay [3] is Serine/threonine-protein kinase pim-2 (Homo sapiens) (UniProt Q9P1W9). As to the kind of experiment: Inhibition of Pim-2 assessed as residual enzyme activity at 1 uM relative to untreated control.
For assay [4], the target named is Serine/threonine-protein kinase pim-3 (Homo sapiens) (UniProt Q86V86). As to the kind of experiment: Inhibition of Pim-3 assessed as residual enzyme activity at 10 uM relative to untreated control.
Assay [5] has the same target. As to the kind of experiment: Inhibition of Pim-3 assessed as residual enzyme activity at 1 uM relative to untreated control.
Assay [6] addresses Serine/threonine-protein kinase pim-1 (Homo sapiens) (UniProt P11309). As to the kind of experiment: Inhibition of Pim-1 assessed as residual enzyme activity at 10 uM relative to untreated control.
The next assay deals with PC-3. As to the kind of experiment: Antiproliferative activity against human PC3 cells after 48 hrs by resazurin dye reduction assay. The format is functional, cell-based. Conditions: PC-3, 48 h. The gist of the method:
(§1)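 Cells (human fibroblast primary culture, or PC3, DU145 or PA1 cancer lines) were kept as monolayers in Glutamax MEM with Earle's salts, 10% FCS, pyruvate, nonessential amino acids and gentamicin, at 37 °C in 5% CO2. 5×10^3 cells/well adhered for 16 h, then had 48 h continuous drug exposure (20 mM DMSO stock). Resazurin 25 µg/mL for 1 h; fluorescence ex 530/em 590 nm. IC50 from blank-corrected concentration–survival curves versus control wells.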

The nature of assay [7]: Antiproliferative activity against human fibroblasts after 48 hrs by resazurin dye reduction assay. The format is cell-based. Conditions: Fibroblast. The gist of the method:
as §1

The test system of another assay is PA-1. As to the kind of experiment: Antiproliferative activity against human PA1 cells after 48 hrs by resazurin dye reduction assay. It counts as functional, cell-based. Conditions: PA-1, 48 h. Put shortly:
as §1

The subject of a further assay is DU-145. As to the kind of experiment: Antiproliferative activity against human DU145 cells after 48 hrs by resazurin dye reduction assay. The format is functional, cell-based. Conditions: DU-145, 48 h. Put shortly: as §1

Serine/threonine-protein kinase pim-2 (Homo sapiens), sequence (Q9P1W9 whole entry, looked up): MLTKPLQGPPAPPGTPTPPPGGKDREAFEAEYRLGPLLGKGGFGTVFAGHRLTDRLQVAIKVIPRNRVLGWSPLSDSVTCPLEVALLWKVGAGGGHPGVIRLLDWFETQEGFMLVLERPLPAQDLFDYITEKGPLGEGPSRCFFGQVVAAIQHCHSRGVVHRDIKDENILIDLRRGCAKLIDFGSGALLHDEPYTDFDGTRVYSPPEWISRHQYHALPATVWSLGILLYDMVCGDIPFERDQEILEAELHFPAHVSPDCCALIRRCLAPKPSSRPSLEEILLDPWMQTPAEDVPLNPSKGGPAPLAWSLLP
Serine/threonine-protein kinase pim-1 (Homo sapiens), sequence (P11309 whole entry, looked up): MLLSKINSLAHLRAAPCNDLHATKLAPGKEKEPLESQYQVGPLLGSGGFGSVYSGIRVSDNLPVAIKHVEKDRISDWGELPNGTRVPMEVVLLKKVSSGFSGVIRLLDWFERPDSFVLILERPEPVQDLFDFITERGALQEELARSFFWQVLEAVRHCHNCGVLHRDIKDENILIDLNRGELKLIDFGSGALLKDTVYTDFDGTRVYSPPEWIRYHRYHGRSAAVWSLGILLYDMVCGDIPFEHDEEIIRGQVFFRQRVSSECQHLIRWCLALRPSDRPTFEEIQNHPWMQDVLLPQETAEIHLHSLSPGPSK

As for `O=C(c1c[nH]c2c1ccc1c3ccccc3[nH]c12)C(F)(F)F`, the Activity in [1] amounted to 30%; in assay [2] it was 61%; in [3], 54%; in assay [4] it was 7%; in [5], 20%; in assay [6], 20%.

`O=Cc1c[nH]c2c1ccc1c3cc(-c4ccc(C(F)(F)F)cc4)ccc3[nH]c12`: the Activity was 52% in assay [1]; 79% in [2]; 49% in [3]; 23% in [4]; 70% in [5]; 28% in [6].

With `Brc1ccc2[nH]c3c(ccc4cc[nH]c43)c2c1`, the Activity in assay [1] was determined as 46%; in [2], 69%; in assay [3], 67%; in assay [4], 8%; in assay [5], 55%; in [6], 12%.

For the compound `O=Cc1c[nH]c2c1ccc1c3cc(-c4ccccc4)ccc3[nH]c12`, the Activity is 53% in [1]; 60% in assay [2]; 68% in assay [3]; 15% in assay [4]; 54% in assay [5]; 16% in [6].

Consider `OCc1c[nH]c2c1ccc1c3ccccc3[nH]c12`, for which the Activity in [1] stood at 47%; in [2], 72%; in assay [3], 46%; in [4], 18%; in assay [5], 68%; in [6] it was 28%.

In the case of `O=Cc1c[nH]c2c1ccc1c3cc(-c4ccc(F)cc4F)ccc3[nH]c12`, the Activity in assay [1] stood at 32%; in assay [2], 39%; in [3], 59%; in [4], 6%; in [5], 26%; in [6] it was 6%.

With `O=Cc1c[nH]c2c1ccc1c3cc(-c4ccc(-c5ccccc5)cc4)ccc3[nH]c12`, the Activity in assay [1] came to 70%; in assay [2] it was 69%; in assay [3], 67%; in assay [4], 48%; in [5], 77%; in assay [6], 39%.

As for `CCN(CC)C(=O)/C(=N\O)c1c[nH]c2c1ccc1c3ccccc3[nH]c12`, the Activity in [1] was determined as 27%; in assay [2] it was 80%; in assay [3] it was 62%; in assay [4], 21%; in assay [5], 74%; in assay [6] it was 41%.

`O=S(=O)(c1ccccc1)n1ccc2ccc3c4ccccc4[nH]c3c21`: the Activity in assay [1] amounted to 62%; in assay [2] it was 83%; in assay [3] it was 65%; in assay [4], 64%; in assay [5], 102%; in assay [6], 61%.

With `OCCc1c[nH]c2c1ccc1c3ccccc3[nH]c12`, the Activity in [1] worked out at 50%; in [2], 90%; in assay [3], 69%; in [4], 21%; in assay [5], 72%; in [6], 35%.

As for `O=Cc1c[nH]c2c1ccc1c3cc(Br)ccc3[nH]c12`, the Activity was 53% in [1]; 31% in [2]; 82% in [3]; 6% in assay [4]; 11% in [5]; 6% in [6]. Also, the IC50 was 5.9 µM with PC-3, 11 µM in [7], 2.8 µM with PA-1 and 12.2 µM with DU-145.

In the case of `O=Cc1c[nH]c2c1ccc1c3cc(-c4ccc(F)cc4)ccc3[nH]c12`, the Activity in [1] was found to be 55%; in assay [2], 65%; in assay [3], 72%; in assay [4], 15%; in assay [5], 54%; in assay [6], 15%.

In the case of `COc1cccc(-c2ccc3[nH]c4c(ccc5c(C=O)c[nH]c54)c3c2)c1`, the Activity in assay [1] turned out to be 31%; in [2], 64%; in assay [3] it was 65%; in assay [4], 12%; in assay [5], 46%; in [6] it was 17%.

`O=Cc1c[nH]c2c1ccc1c3cc(-c4ccc(OC(F)(F)F)cc4)ccc3[nH]c12`: the Activity in assay [1] turned out to be 70%; in assay [2], 68%; in assay [3], 73%; in assay [4] it was 31%; in assay [5], 77%; in assay [6], 29%.

Turning to `NC(=O)c1c[nH]c2c1ccc1c3ccccc3[nH]c12`, the Activity in assay [1] came out at 27%; in assay [4] it was 9%; in [6] it was 9%.

For the origin of these results see ChEMBL document CHEMBL1154186, “Synthesis, kinase inhibitory potencies, and in vitro antiproliferative evaluation of new Pim kinase inhibitors” (J Med Chem, 2009).
